The values that follow come from ChEMBL document CHEMBL5715960, “Epigenetic Co-Deregulation of EZH2/TET1 is a Senescence-Countering, Actionable Vulnerability in Triple-Negative Breast Cancer” (Theranostics, 2019).

Active and inactive are the calls of the source. No cut-off for these calls is given here.

For series [1], the system named is MDA-MB-436. Briefly: Cytotoxicity against human MDA-MB-436 cells upto 0.5 ug/ml. The class given is functional, cell-based. As to conditions: dose <= 0.5 µg/ml.
Series [2] has as its system MDA-MB-231. Briefly: Cytotoxicity against human MDA-MB-231 cells upto 0.5 ug/ml. The class given is functional, cell-based. As to conditions: dose <= 0.5 µg/ml.
For a further series, the system named is BT-474. As to the kind of experiment: Antiproliferative activity against human BT-474 cells assessed as increase in global H3K9me3 expression level by immunoblot analysis. Type of series: toxicity, cell-based. Summed up: (§1)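 Cells exposed to GSK343 at 2 µM (standard level unless stated otherwise), lysed and immunoblotted; α-tubulin and total H3 as loading controls.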

The subject of a further series is MCF7. As to the kind of experiment: Antiproliferative activity against human MCF7 cells assessed as increase in global H3K9me3 expression level by immunoblot analysis. Type of series: toxicity, cell-based. Summed up: as §1
The subject of series [3] is MDA-MB-436. As to the kind of experiment: Antiproliferative activity against human MDA-MB-436 cells assessed as increase in global H3K9me3 expression level by immunoblot analysis. The class given is functional, cell-based. Summed up: as §1
On the technique in general: Immunoblotting shows a protein as a band on a membrane.

For series [4], the system named is MDA-MB-231. As to the kind of experiment: Antiproliferative activity against human MDA-MB-231 cells assessed as increase in global H3K9me3 expression level by immunoblot analysis. Type of series: functional, cell-based. Summed up:
as §1

Turning to `COc1cccc2c1C(=O)c1c(O)c3c(c(O)c1C2=O)C[C@@](O)(C(=O)CO)C[C@@H]3O[C@H]1C[C@H](N)[C@H](O)[C@H](C)O1`, the outcome with MDA-MB-436 [1] and with MDA-MB-231 [2] was inactive.

For `Nc1nccc2c1ncn2[C@@H]1C=C(CO)[C@@H](O)[C@H]1O`, the Activity result in the series with BT-474 and in the series with MCF7 was “Non-Toxic” in each case. The result in the series on MDA-MB-436 [3] was inactive. In the series on MDA-MB-231 [4], the outcome was Active.
